Measurements of several laboratories.
Compare with care: the assays were run in different laboratories.
Target: Serine/threonine-protein kinase Nek9 (NEK9, Homo sapiens, UniProt Q8TD19)
One construct used (Q8TD19 1-979): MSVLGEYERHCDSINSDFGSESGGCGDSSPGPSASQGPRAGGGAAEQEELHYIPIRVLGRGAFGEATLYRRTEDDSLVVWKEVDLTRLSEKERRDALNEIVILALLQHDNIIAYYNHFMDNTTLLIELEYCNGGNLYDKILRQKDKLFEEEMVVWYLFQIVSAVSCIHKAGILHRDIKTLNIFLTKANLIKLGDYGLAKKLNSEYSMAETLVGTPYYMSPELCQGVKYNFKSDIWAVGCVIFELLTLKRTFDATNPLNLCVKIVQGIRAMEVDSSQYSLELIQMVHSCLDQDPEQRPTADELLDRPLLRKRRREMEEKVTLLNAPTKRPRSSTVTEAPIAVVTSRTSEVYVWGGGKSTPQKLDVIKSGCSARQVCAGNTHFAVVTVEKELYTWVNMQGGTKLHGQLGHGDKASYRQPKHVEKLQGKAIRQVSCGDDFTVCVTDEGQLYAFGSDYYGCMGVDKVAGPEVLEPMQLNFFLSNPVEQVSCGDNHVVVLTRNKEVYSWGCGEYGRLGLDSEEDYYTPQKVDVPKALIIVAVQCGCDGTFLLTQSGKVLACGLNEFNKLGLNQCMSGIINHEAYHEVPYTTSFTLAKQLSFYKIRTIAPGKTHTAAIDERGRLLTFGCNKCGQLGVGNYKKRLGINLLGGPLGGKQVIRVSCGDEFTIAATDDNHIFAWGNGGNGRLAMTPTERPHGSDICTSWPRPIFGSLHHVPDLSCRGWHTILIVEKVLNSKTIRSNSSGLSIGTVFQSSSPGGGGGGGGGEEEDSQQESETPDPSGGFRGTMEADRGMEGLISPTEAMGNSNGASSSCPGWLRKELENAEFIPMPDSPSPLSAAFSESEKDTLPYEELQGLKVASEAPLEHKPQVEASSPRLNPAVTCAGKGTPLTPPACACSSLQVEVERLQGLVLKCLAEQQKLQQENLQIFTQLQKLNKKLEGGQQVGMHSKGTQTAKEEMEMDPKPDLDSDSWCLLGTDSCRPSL

| Structure (SMILES) | assay | system | setting | endpoint | result |
| --- | --- | --- | --- | --- | --- |
| COc1ncccc1-c1cnn2ccc(N3CCN(C(=O)OC(C)C)CC3)nc12 | binding, competition with immobilised ligand | – | 1 µM | remaining binding | 100% |
| Cn1cncc1[C@](O)(COc1ccc(C#N)cc1-c1ccc(OC(F)(F)F)cc1)c1ccc(C#N)cc1 | cell-free assay, competition with immobilised ligand | – | 1 µM | remaining binding | 72% |
| Nc1ncc(-c2nc(N3CCOCC3)nc(N3CCOCC3)n2)c(C(F)F)n1 | binding, competition with immobilised ligand | – | 10 µM | remaining binding | 92% |
| O=c1[nH]c2ccccc2n1C1CCN(Cc2ccc(-c3[nH]c4cc5ncnc5cc4nc3-c3ccccc3)cc2)CC1 | cell-free assay | – | 0.5 µM | remaining signal | 99.2% |
| Cn1cc(-c2cc(F)cc(N3CCn4c(cc5c4CCCC5)C3=O)c2CO)cc(Nc2ccc(N3CCN(C4COC4)CC3)cn2)c1=O | enzyme activity, inhibitor | – | 0.1 µM | inhibition | 6% |
| CCN1CCN(Cc2ccc(NC(=O)c3ccc(C)c(Oc4ccnc5[nH]ccc45)c3)cc2C(F)(F)F)CC1 | target engagement in cells, inhibitor, chemoproteomics | Huh-7 | 10 µM | inhibition | -10.9% |
| CC(C)(C)c1cc(C=C(C#N)C#N)cc(Br)c1O | enzyme activity, inhibitor | – | 0.5 µM | remaining activity | 103% |
| Cn1cc(-c2cccc(N3CCc4c(sc5c4CC(C)(C)C5)C3=O)c2CO)cc(Nc2ccncn2)c1=O | enzyme activity, inhibitor | – | 1 µM | inhibition | -1% |
